Where “and” joins values, the source holds several entries; their conditions need not be identical. Equal values may be shown once.
Test system: Fibroblast
Assay: Multiplex assay against human fibroblast
Type: toxicity, cell-based
Procedure, shortened: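 With compound added, live cells were imaged on a CQ1 microscope at 37°C and 5% CO2; staining with Hoechst33342, BioTracker Green Microtubule Cytoskeleton Dye, MitoTracker Red and Annexin V Alexa Fluor 680 had been done at seeding. The CellPathfinder machine-learning gating scheme split cells into Hoechst high-intensity objects or normal cells, normal cells into healthy, pyknosed or fragmented nuclei, and pyknosed cells into mitotic or apoptotic. The tubulin, mitochondrial-mass and membrane-permeability phenotypes are per cents of healthy-nucleus cells.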

[1] = 12 h, 1 µM, compound concentration 1 uM
[2] = 12 h, 10 µM, compound concentration 10 uM
[3] = 24 h, 1 µM, compound concentration 1 uM
[4] = 24 h, 10 µM, compound concentration 10 uM
[5] = 48 h, 1 µM, compound concentration 1 uM
[6] = 48 h, 10 µM, compound concentration 10 uM

SMILES: COc1cc(NC(=O)CCN2CCC(OC(=O)Nc3ccccc3-c3ccccc3)CC2)c(Cl)cc1CNC[C@H](O)c1ccc(O)c2[nH]c(=O)ccc12 [BATEFENTEROL]
- Population Apoptotic (%) [1]: 53% and 37%
- Population Fragmented Nuclei (%) [1]: 25%
- Population Healthy Nuclei (%) [1]: 58% and 54%
- Population Hoechst High Intensity Objects (%) [1]: 2% and 3%
- Population Membrane Permeable-Phenotype (%) [1]: 0% and 3%
- Population Mitochondria Different-Phenotype (%) [1]: 13% and 7%
- Population Mitotic Cells (%) [1]: 46% and 62%
- Population Normal (%) [1]: 97% and 96%
- Population Pyknosed Nuclei (%) [1]: 15% and 20%
- Population Tubulin-Different-Phenotype (%) [1]: 42% and 50%
- Total Cell Count [1]: 181 and 124
- Population Apoptotic (%) [2]: 46% and 41%
- Population Fragmented Nuclei (%) [2]: 24% and 44%
- Population Healthy Nuclei (%) [2]: 59% and 41%
- Population Hoechst High Intensity Objects (%) [2]: 2%
- Population Membrane Permeable-Phenotype (%) [2]: 0% and 1%
- Population Mitochondria Different-Phenotype (%) [2]: 22% and 23%
- Population Mitotic Cells (%) [2]: 53% and 58%
- Population Normal (%) [2]: 97%
- Population Pyknosed Nuclei (%) [2]: 16% and 13%
- Population Tubulin-Different-Phenotype (%) [2]: 63% and 84%
- Total Cell Count [2]: 199 and 128
- Population Apoptotic (%) [3]: 55% and 50%
- Population Fragmented Nuclei (%) [3]: 21% and 26%
- Population Healthy Nuclei (%) [3]: 62% and 59%
- Population Hoechst High Intensity Objects (%) [3]: 1% and 2%
- Population Membrane Permeable-Phenotype (%) [3]: 0% and 3%
- Population Mitochondria Different-Phenotype (%) [3]: 7% and 10%
- Population Mitotic Cells (%) [3]: 44% and 50%
- Population Normal (%) [3]: 98% and 97%
- Population Pyknosed Nuclei (%) [3]: 15% and 14%
- Population Tubulin-Different-Phenotype (%) [3]: 39% and 57%
- Total Cell Count [3]: 174 and 131
- Population Apoptotic (%) [4]: 51% and 81%
- Population Fragmented Nuclei (%) [4]: 35% and 46%
- Population Healthy Nuclei (%) [4]: 53% and 45%
- Population Hoechst High Intensity Objects (%) [4]: 0% and 1%
- Population Membrane Permeable-Phenotype (%) [4]: 0% and 1%
- Population Mitochondria Different-Phenotype (%) [4]: 34% and 14%
- Population Mitotic Cells (%) [4]: 48% and 18%
- Population Normal (%) [4]: 99% and 98%
- Population Pyknosed Nuclei (%) [4]: 11% and 8%
- Population Tubulin-Different-Phenotype (%) [4]: 63% and 80%
- Total Cell Count [4]: 247 and 136
- Population Apoptotic (%) [5]: 62% and 66%
- Population Fragmented Nuclei (%) [5]: 23% and 29%
- Population Healthy Nuclei (%) [5]: 54% and 56%
- Population Hoechst High Intensity Objects (%) [5]: 3%
- Population Membrane Permeable-Phenotype (%) [5]: 0% and 4%
- Population Mitochondria Different-Phenotype (%) [5]: 18% and 14%
- Population Mitotic Cells (%) [5]: 37% and 33%
- Population Normal (%) [5]: 96%
- Population Pyknosed Nuclei (%) [5]: 22% and 14%
- Population Tubulin-Different-Phenotype (%) [5]: 53% and 70%
- Total Cell Count [5]: 185 and 130
- Population Apoptotic (%) [6]: 74% and 88%
- Population Fragmented Nuclei (%) [6]: 22% and 45%
- Population Healthy Nuclei (%) [6]: 54% and 48%
- Population Hoechst High Intensity Objects (%) [6]: 1% and 0%
- Population Membrane Permeable-Phenotype (%) [6]: 0% and 1%
- Population Mitochondria Different-Phenotype (%) [6]: 45% and 15%
- Population Mitotic Cells (%) [6]: 25% and 11%
- Population Normal (%) [6]: 98% and 99%
- Population Tubulin-Different-Phenotype (%) [6]: 77% and 76%
- Total Cell Count [6]: 213 and 144

— ChEMBL document CHEMBL5724801, “EUbOPEN Chemogenomics Library - Multiplex” (2024)
